Published values of several laboratories.
Each line is one published result; the experiments were not run side by side.

The chromatographic logD of `CCOC(=O)C1=C(C)N/C(=C/c2ccn(-c3ccccc3C(F)(F)F)c2)C1=O` is reported as 3 (HPLC; pH 7.4).
The chromatographic logD of `CO[C@H](C(=O)N1Cc2c(-c3ccc(C(=O)N4CCCc5ccccc54)cc3)cnn2C[C@H]1C(C)C)c1cnn(C)c1` (single isomer, unassigned) is reported as 4.2 (HPLC; pH 7.4).
The chromatographic logD of `CC(=O)Nc1nc(-c2c(F)cccc2F)cs1` is reported as 3.7 (pH 7.4).
`CO[C@H](C(=O)N1Cc2c(-c3ccc(C(=O)N4CCCc5ccccc54)cn3)cnn2C[C@H]1C(C)C)c1cnn(C)c1` (single isomer, unassigned) gave a chromatographic logD of 3.1 (HPLC; pH 7.4).
With `COc1ccc(-c2nc(C(=O)Nc3cccc(-c4nnc5n4CCCCC5)c3)cs2)cc1OC` the chromatographic logD was 4.8 (pH 7.4).
`N#CC(c1ccc(CNc2cccc3c2CN(C2CCC(=O)NC2=O)C3=O)cc1)N1CCOCC1` (stereo not drawn) has a chromatographic logD of 2 (HPLC; pH 7.4).
With `CO[C@H](C(=O)N1Cc2c(-c3ccc(C(=O)N4CCCc5ccccc54)cc3)cnn2C[C@H]1C(C)C)c1ccccc1` (single isomer, unassigned) the chromatographic logD was 5.4 (HPLC; pH 7.4).
`CCOC(=O)C1=C(C)N/C(=C/c2cc(C)n(-c3ccc(SC(F)(F)F)cc3)c2C)C1=O` has a chromatographic logD of 3.8 (HPLC; pH 7.4).
`Cn1c(-c2nc3cc(C(=O)N4CCCC(N)C4)ccc3n2C)cc2ccccc21` (stereo not drawn) gave a chromatographic logD of 2.8 (HPLC; pH 7.4).
`O=C(Nc1ccnc(C(F)(F)F)c1)Nc1cccc2c1OC(F)(F)O2` gave a chromatographic logD of 3.6 (HPLC; pH 7.4).
For `COc1cc(Cl)c(C(=O)N[C@@H](CN[C@H]2CC[C@@H](N)CC2)Cc2ccc(C#N)cc2)cc1-c1ccc(CN[C@H](C)c2ccc(C)cc2)o1`, the chromatographic logD was 2.9 (HPLC; pH 7.5).
`C[C@H](C(=O)N1Cc2c(-c3ccc(C(=O)N4CCCc5ccccc54)cc3)cnn2C[C@H]1C)c1ccccc1` has a chromatographic logD of 5.2 (HPLC; pH 7.4).
The chromatographic logD of `CC1=C(C#N)[C@@H](c2ccc(C#N)cc2S(C)(=O)=O)NC(=O)N1c1cccc(C(F)(F)F)c1` is reported as 2.7 (HPLC; pH 7.5).
With `CC1=C(C(=O)OC(C)(C)C)C(=O)/C(=C\c2cc(C)n(-c3ccccc3C(F)(F)F)c2C)N1` the chromatographic logD was 3.8 (HPLC; pH 7.4).
With `CC1=C(C#N)[C@@H](c2ccc(C#N)cc2C(F)(F)F)NC(=O)N1c1cccc(C(F)(F)F)c1` the chromatographic logD was 3.2 (HPLC; pH 7.5).
With `CCOC(=O)C1=C(C)N/C(=C/c2cc(C)n(-c3ccncc3)c2C)C1=O` the chromatographic logD was 1.9 (HPLC; pH 7.4).
`Cc1cc(NC(=O)Nc2ccc3c(c2)OC(F)(F)O3)cc(C(F)(F)F)n1` has a chromatographic logD of 4.3 (HPLC; pH 7.4).
`CCOC(=O)C1=C(C)N/C(=C/c2cc(C)n(-c3cccnc3)c2C)C1=O` gave a chromatographic logD of 1.9 (HPLC; pH 7.4).
For `O=C(Nc1ccccc1C(=O)NC1CC1)c1cccc(N2CCCC2=O)c1`, the chromatographic logD was 4 (pH 7.4).
`CCOC(=O)C1=C(C)N/C(=C/c2cc(C)n(-c3ccc(CN4CCOCC4)cc3)c2C)C1=O` has a chromatographic logD of 2.5 (HPLC; pH 7.4).
`CC(C)(C)C1=CC(=NNc2ccc([N+](=O)[O-])cc2[N+](=O)[O-])C=C(C(C)(C)C)C1=O` gave a chromatographic logD of > 5.3 (HPLC; pH 7.4).
